{"source": "ChEMBL document CHEMBL1133089", "about": "(J Med Chem, 2000)", "key": {"[1]": {"target": "Neuronal acetylcholine receptor; alpha4/beta2 (Rattus norvegicus, UniProt P09483+P12390)", "sequence (P09483 whole entry)": "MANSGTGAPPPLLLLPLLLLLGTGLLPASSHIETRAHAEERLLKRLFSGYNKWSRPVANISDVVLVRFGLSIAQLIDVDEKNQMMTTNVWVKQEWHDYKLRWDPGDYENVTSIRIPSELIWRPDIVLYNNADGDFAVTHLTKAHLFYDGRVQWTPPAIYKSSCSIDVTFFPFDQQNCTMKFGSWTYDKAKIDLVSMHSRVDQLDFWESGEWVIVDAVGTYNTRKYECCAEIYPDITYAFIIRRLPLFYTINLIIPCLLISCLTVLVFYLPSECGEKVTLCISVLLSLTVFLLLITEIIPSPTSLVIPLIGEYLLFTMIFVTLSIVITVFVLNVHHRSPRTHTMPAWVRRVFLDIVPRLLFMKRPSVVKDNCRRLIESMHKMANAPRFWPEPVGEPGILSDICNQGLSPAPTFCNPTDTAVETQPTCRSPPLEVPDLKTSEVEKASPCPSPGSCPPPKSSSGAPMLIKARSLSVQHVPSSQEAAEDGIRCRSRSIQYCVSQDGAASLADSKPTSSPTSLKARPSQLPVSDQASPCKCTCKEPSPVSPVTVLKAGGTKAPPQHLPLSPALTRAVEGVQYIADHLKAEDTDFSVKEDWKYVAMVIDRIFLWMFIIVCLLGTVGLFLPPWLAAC", "sequence (P12390 whole entry)": "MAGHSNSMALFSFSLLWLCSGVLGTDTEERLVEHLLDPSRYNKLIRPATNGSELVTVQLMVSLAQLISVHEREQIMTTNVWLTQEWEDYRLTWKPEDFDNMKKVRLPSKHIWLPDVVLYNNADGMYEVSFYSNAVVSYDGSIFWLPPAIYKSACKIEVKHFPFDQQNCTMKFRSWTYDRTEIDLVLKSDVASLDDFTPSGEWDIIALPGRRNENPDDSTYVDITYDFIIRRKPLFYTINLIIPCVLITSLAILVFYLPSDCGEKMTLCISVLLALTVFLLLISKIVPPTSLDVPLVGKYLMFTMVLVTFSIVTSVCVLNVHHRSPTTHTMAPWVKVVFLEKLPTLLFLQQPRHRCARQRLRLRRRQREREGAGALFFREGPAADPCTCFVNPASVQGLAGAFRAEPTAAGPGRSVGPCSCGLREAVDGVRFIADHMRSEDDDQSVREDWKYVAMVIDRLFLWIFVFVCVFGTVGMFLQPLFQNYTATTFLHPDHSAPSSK", "assay": "Binding affinity in rat forebrain against Nicotinic acetylcholine receptor alpha4-beta2", "summary_of_the_method": "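Captured on GF/B filters treated with 0.01% PEI and counted by scintillation. Nonspecific binding taken with 100 µM carbachol. IC50 fitted from five concentrations run in triplicate.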"}, "[2]": {"target": "T1, Neuronal acetylcholine receptor subunit alpha-7 (Rattus norvegicus, UniProt Q05941)", "T1 sequence (Q05941 whole entry)": "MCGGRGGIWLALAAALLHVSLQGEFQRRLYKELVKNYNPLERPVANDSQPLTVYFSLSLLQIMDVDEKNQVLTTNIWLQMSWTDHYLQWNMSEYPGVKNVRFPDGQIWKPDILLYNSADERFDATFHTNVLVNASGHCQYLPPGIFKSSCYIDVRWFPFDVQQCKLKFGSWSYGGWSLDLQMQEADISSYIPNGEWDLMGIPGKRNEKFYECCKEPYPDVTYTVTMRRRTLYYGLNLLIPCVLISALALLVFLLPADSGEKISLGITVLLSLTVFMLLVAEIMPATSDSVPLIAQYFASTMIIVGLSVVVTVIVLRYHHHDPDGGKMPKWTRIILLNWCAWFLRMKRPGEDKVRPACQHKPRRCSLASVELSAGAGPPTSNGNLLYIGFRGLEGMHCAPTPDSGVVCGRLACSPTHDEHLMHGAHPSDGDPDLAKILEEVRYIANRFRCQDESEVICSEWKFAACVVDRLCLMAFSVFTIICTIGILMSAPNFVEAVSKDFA", "assay": "Binding affinity in rat hippocampi against Nicotinic acetylcholine receptor alpha7", "format": "tissue-based, Hippocampus", "summary_of_the_method": "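Incubated with 5 nM [¹²⁵I]α-bungarotoxin and 1 mg/mL BSA for 2 h at 21 °C. Collected on GF/C filters pretreated with 1% BSA/0.01% PEI. IC50 from six concentrations in triplicate.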"}, "[3]": {"target": "T1, Neuronal acetylcholine receptor subunit alpha-7", "assay": "Potency was determined by measuring current activation in Xenopus oocytes expressing rat alpha-7 nAChRs", "format": "cell-based, Oocyte", "summary_of_the_method": "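Xenopus oocytes injected with cRNA for rat α7 nAChR and recorded 3-10 days after injection. Read-out is evoked current activation. Intrinsic activity scaled in each oocyte to the current elicited by 3 mM acetylcholine, set as 100%.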"}}, "data": [{"smiles": "CCN1CC2(CN3CCC2CC3)OC1=O", "note": "(configuration not stated)", "values": [{"measurement": "Ki", "setting": "[1]", "value": 0.17, "unit": "µM"}, {"measurement": "Ki", "setting": "[2]", "value": 0.69, "unit": "µM"}]}, {"smiles": "CN1C(=O)NCC12CN1CCC2CC1", "note": "(configuration not stated)", "values": [{"measurement": "Ki", "setting": "[2]", "value": "> 13", "unit": "µM"}]}, {"smiles": "O=C1NC2(CO1)CN1CCC2CC1", "note": "(configuration not stated)", "values": [{"measurement": "Ki", "setting": "[2]", "value": "> 4.3", "unit": "µM"}]}, {"smiles": "O=C1CC2(CN1)CN1CCC2CC1", "note": "(configuration not stated)", "values": [{"measurement": "Ki", "setting": "[2]", "value": 4, "unit": "µM"}]}, {"smiles": "O=C1NCC2(CN3CCC2CC3)N1", "note": "(configuration not stated)", "values": [{"measurement": "Ki", "setting": "[2]", "value": "> 13", "unit": "µM"}]}, {"smiles": "O=C1NCC2(CN3CCC2CC3)O1", "note": "(single isomer, unassigned; (-))", "values": [{"measurement": "EC50", "setting": "[3]", "value": 21000, "unit": "µM"}]}]}
